Experimental data of several laboratories.
Target: Tyrosine-protein kinase Fyn (FYN, Homo sapiens, UniProt P06241)

| SMILES | test | conditions | quantity | value |
| --- | --- | --- | --- | --- |
| O=C1Nc2ccc(Cl)cc2C1=Cc1cc(Cl)c(O)c(Cl)c1 | cell-free assay | 0.5 µM | remaining signal | 73% |
| CC(C)c1ccc(NC(=O)c2cccs2)c(-c2nc3ccccc3[nH]c2=O)c1 | enzyme activity, inhibitor | 1 µM | activity vs control | 103% |
| COc1cc(OC)c(C=C2C(O)=Nc3ccccc32)c(OC)c1 | cell-free assay, inhibitor | 0.5 µM | remaining signal | 100% |
| CN([C@@H]1CCc2c(CC(=O)O)c3cc(S(C)(=O)=O)ccc3n2C1)S(=O)(=O)c1ccc(F)cc1 | cell-free assay, competition with immobilised ligand | 1 µM | remaining binding | 99% |
| Cc1cnc(NC2CCOCC2)nc1-n1cnc(C(=O)NC(CN)c2cc(F)cc(Cl)c2)c1 (centres unmarked) | enzyme activity, inhibitor, radiometric | 1 µM | remaining activity | 100% |
| COc1cc2ncnc(Nc3ccc(F)c(Cl)c3)c2cc1OCCCN1CCOCC1 | cell-free assay | 0.5 µM | remaining signal | 92.2% |
| COc1ccc2cc(OCC3(C(=O)O)CN(C(=O)c4ccc(F)cc4)C3)ccc2c1 | cell-free assay, competition with immobilised ligand | 1 µM | remaining binding | 100% |
| COc1cc2ncnc(Nc3ccc(Oc4ccccc4)cc3C)c2cc1OC | enzyme activity, inhibitor | 1 µM | inhibition | 83% |
| Cc1sc(C(=O)NC2COC2)cc1-n1cc(NC(=O)Nc2c(F)cccc2Cl)cn1 | enzyme activity, inhibitor | 10 µM | remaining activity | 99.8% |
| CC(C)(C)c1nc2c(s1)c1nc(N)ncc1c1ccc(NS(=O)(=O)c3c(F)cccc3F)c(F)c12 | enzyme activity, inhibitor, radiometric | 1 µM | remaining activity | 97% |
| Cc1cc(NC(=O)c2cccc(S(F)(F)(F)(F)F)c2)cc(-n2ccn3nc(-c4cccnc4)cc23)c1 | cell-free assay, competition with immobilised ligand | 1 µM | remaining binding | 81.3% |
| O=C1NC(=O)c2cc(Nc3ccc(F)cc3)c(Nc3ccc(F)cc3)cc21 | cell-free assay | 0.5 µM | remaining signal | 99.4% |
| CCN(CC)CCNC(=O)c1c(C)[nH]c(/C=C2\C(=O)Nc3ccc(F)cc32)c1C | enzyme activity, inhibitor | 10 µM | inhibition | 89% |
| N#CCCc1ccc2c(c1)-c1[nH]c3ccc([N+](=O)[O-])cc3c1CC(=O)N2 | cell-free assay | 0.5 µM | remaining signal | 52.2% |
| CNC(=O)c1cc(Oc2ccc(NC(=O)Nc3ccc(Cl)c(C(F)(F)F)c3)cc2)ccn1 | enzyme activity, inhibitor | 0.3 µM | inhibition | -22% |
| CCOC(=O)c1cc2cc(-c3cc(C(=O)NCc4ccc(C(=O)O)cc4)nn3C)ccc2[nH]1 | cell-free assay, competition with immobilised ligand | 0.1 µM | remaining binding | 100% |

| SMILES | test | conditions | quantity | value |
| --- | --- | --- | --- | --- |
| CC(C)(O)[C@H]1CC[C@H](Nc2ccc3ncc(-c4cccc(C(F)(F)F)c4)n3n2)CC1 | enzyme activity, inhibitor | 1 µM | remaining activity | 22.4% |
| c1ccc(CNc2nc(N3CCOc4ccccc43)nc3c2CCCC3)cc1 | target engagement in cells, inhibitor, chemoproteomics | 20 mM | inhibition | -18% |
| CNC(=O)Nc1ccc2c(c1)[C@@]1(CC2)OC(=O)N(CC(=O)N(Cc2ccc(F)cc2)[C@@H](C)C(F)(F)F)C1=O | cell-free assay, competition with immobilised ligand | 1 µM | remaining binding | 79% |
| Cc1cc(NC(=O)c2cccc3cc(-c4cccc5[nH]nc(N)c45)ccc23)ccc1F | enzyme activity, inhibitor | 0.1 µM | activity vs control | 88% |
| O=c1cc(-c2cccc3c2Sc2ccccc2S3)oc(N2CCOCC2)c1 | enzyme activity, inhibitor | 0.5 µM | remaining activity | 88.6% |
| CC/C(=N\NC(=O)NCc1cccc(O)c1)c1ccc(O)c(C)c1O | enzyme activity, inhibitor | 0.1 µM | inhibition | 0.5% |
| CNC(=O)c1cc2c(Oc3ccc(NC(=O)C4(C(=O)Nc5ccc(F)cc5)CC4)cc3)ccnc2cc1OC | enzyme activity, inhibitor, radiometric | 1 µM | inhibition | 72% |
| Nc1ncnc2occ(-c3ccc(NC(=O)Nc4cc(C(F)(F)F)ccc4F)cc3)c12 | enzyme activity, inhibitor | 20 µM | remaining activity | 2.8% |
| CC(=O)c1c(NS(C)(=O)=O)c2cc(-c3ccc(Cl)cc3)c(-c3ccc(Cl)cc3Cl)nc2n(C)c1=O | cell-free assay, competition with immobilised ligand | 1 µM | remaining binding | 92% |
| CNCc1ccc(-c2cc(-c3nc(-c4ccc(S(=O)(=O)C(C)C)cc4)cnc3N)on2)cc1 | enzyme activity, inhibitor | 2 µM | inhibition | 27% |
| CCN(CC)c1ccc(C2=NNC(=O)CC2C)cc1[N+](=O)[O-] (centres unmarked) | enzyme activity, inhibitor | 10 µM | remaining activity | 110% |
| Cn1cnc(Br)c1C1=CN(c2ncnc3[nH]cnc23)CCS1 | enzyme activity, inhibitor, radiometric | 50 nM | inhibition | 21.6% |
| CCc1ccccc1C(=O)Nc1n[nH]c2c(C)c(F)c(C3C(C#N)=C(C)N(C)C(C)=C3C#N)cc12 | cell-free assay, competition with immobilised ligand | 1 µM | remaining binding | 100% |
| c1nc2c(Nc3ccc4c(c3)OCCO4)nc(Nc3ccc4c(c3)OCCO4)nc2[nH]1 | enzyme activity, inhibitor | 10 µM | activity vs control | 8.7% |
| CC(=O)Nc1c(C(C)=O)c(=O)n(C)c2nc(-c3ccc(Cl)cc3Cl)c(-c3ccc(Cl)cc3)cc12 | cell-free assay, competition with immobilised ligand | 1 µM | remaining binding | 100% |
| C=CC(=O)Nc1cc(Nc2nccc(Nc3cc(Cl)c(F)cc3C(C)(C)O)n2)c(OC)cc1N1CC[C@@H](N(C)C)C1 | enzyme activity, inhibitor | 1 µM | inhibition | 23% |
